According to ChEMBL document CHEMBL1153741, “Antineoplastic agents. 556. Isolation and structure of Coprinastatin 1 from Coprinus cinereus” (2010):
In brackets after ≈: the same amount, converted by molar mass. Activity calls are given as the source filed them. The rule behind the calls is not given here.

Columns and labels:
[1] = system: Stenotrophomonas maltophilia; experiment: Antibacterial activity against Stenotrophomonas maltophilia ATCC 13637 by broth microdilution assay; type: functional, organism-based
Method in brief: (§1)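 Samples reconstituted in a small volume of sterile DMSO and diluted in the appropriate medium immediately before testing by established broth microdilution. MIC taken as the lowest concentration that inhibited all visible growth of the test organism (optically clear wells). Assays were repeated on separate days.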

[2] = system: Enterobacter cloacae; experiment: Antibacterial activity against Enterobacter cloacae ATCC 13047 by broth microdilution assay; type: functional, organism-based; method in brief: as §1
[3] = system: Candida albicans; experiment: Antifungal activity against Candida albicans ATCC 90028 by broth microdilution assay; type: functional, organism-based; method in brief: as §1
[4] = system: Staphylococcus aureus; experiment: Antibacterial activity against Staphylococcus aureus ATCC 29213 by broth microdilution assay; type: functional, organism-based; method in brief: as §1
[5] = system: Neisseria gonorrhoeae; experiment: Antibacterial activity against Neisseria gonorrhoeae ATCC 49226 by broth microdilution assay; type: functional; method in brief: as §1
[6] = system: Enterococcus faecalis; experiment: Antibacterial activity against Enterococcus faecalis ATCC 29212 by broth microdilution assay; type: functional, organism-based; method in brief: as §1
[7] = system: Escherichia coli; experiment: Antibacterial activity against Escherichia coli ATCC 25922 by broth microdilution assay; type: functional, organism-based; method in brief: as §1
[8] = system: Streptococcus pneumoniae; experiment: Antibacterial activity against Streptococcus pneumoniae ATCC 6303 by broth microdilution assay; type: functional, organism-based; method in brief: as §1
[9] = system: Cryptococcus neoformans; experiment: Antifungal activity against Cryptococcus neoformans ATCC 90112 by broth microdilution assay; type: functional, organism-based; method in brief: as §1
[10] = system: Micrococcus luteus; experiment: Antibacterial activity against Micrococcus luteus Presque Isle 456 by broth microdilution assay; type: functional, organism-based; method in brief: as §1
[11] = system: P388; experiment: Cytotoxicity against mouse P388 cells; type: functional

MIC [5]	Compound	Activity [1]	Activity [2]	Activity [3]	Activity [4]	Activity [5]	Activity [6]	Activity [7]	Activity [8]	Activity [9]	Activity [10]	Activity [11]	EC50 ([11]; read-out: ED50 (the source's name))
–	CC(=O)c1cccc2oc(=O)[nH]c12	inactive	inactive	inactive	inactive	inactive	inactive	inactive	inactive	inactive	inactive	inactive	–
–	Cc1c(O)c2c(c(C)c1CCO)C[C@@](C)(CO)C2	inactive	inactive	inactive	inactive	inactive	inactive	inactive	inactive	inactive	inactive	inactive	–
–	C=C1[C@@H](O)[C@@H]2CC(C)(C)CC2=C(CO)C12CC2	inactive	inactive	inactive	inactive	inactive	inactive	inactive	inactive	inactive	inactive	inactive	–
32 µg/mL (≈ 137 µM)	C=C1[C@@H](O)[C@@H]2C[C@](C)(CO)CC2=C(C)C12CC2 [COPRINASTATIN 1]	inactive	inactive	inactive	inactive	–	inactive	inactive	inactive	inactive	inactive	–	5.3 µg/mL (≈ 22.6 µM)
–	Cc1c(O)c2c(c(C)c1CCO)CC(C)(C)C2	inactive	inactive	inactive	inactive	inactive	inactive	inactive	inactive	inactive	inactive	inactive	–
–	Cc1c(O)c2c(c(C)c1CCO)C[C@](C)(CO)C2	inactive	inactive	inactive	inactive	inactive	inactive	inactive	inactive	inactive	inactive	inactive	–
